Data: ChEMBL document CHEMBL1123096, “Alpha-adrenoreceptor reagents. 3. Synthesis of some 2-substituted 1,4-benzodioxans as selective presynaptic alpha 2-adrenoreceptor antagonists” (J Med Chem, 1985)

Assays:
[1] = target: T1, Adrenergic receptor alpha-1 (Rattus norvegicus) (UniProt P15823+P23944+P43140); test: post-synaptic antagonist activity towards alpha-1 adrenergic receptor was determined. Concentration giving a dose response to phenylephrine (idazoxan=1) was reported.; format: functional
Outline: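 Rat anococcygeus, postsynaptic α1 antagonism. At least five phenylephrine concentration–response curves were run alone, then at least four with the antagonist present.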

[2] = target: T2, Adrenergic receptor alpha-2 (Rattus norvegicus, UniProt P22086+P19328+P22909); test: Alpha-2 adrenergic receptor antagonist activity in a rat vas deferens assay. Values ranges from 8.31-8.44; format: functional
T2 sequence (P22086 whole entry): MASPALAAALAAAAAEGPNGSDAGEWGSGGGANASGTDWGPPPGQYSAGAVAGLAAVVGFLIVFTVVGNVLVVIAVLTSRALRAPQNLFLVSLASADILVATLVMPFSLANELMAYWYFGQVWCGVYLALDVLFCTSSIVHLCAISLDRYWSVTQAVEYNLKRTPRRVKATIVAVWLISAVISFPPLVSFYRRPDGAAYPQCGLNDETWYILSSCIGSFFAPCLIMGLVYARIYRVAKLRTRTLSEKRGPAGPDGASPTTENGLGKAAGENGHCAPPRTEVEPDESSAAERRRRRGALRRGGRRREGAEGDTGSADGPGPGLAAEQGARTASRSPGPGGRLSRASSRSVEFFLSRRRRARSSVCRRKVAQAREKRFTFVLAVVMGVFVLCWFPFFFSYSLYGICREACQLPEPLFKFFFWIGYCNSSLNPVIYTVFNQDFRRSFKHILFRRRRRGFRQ
T2 sequence (P19328 whole entry): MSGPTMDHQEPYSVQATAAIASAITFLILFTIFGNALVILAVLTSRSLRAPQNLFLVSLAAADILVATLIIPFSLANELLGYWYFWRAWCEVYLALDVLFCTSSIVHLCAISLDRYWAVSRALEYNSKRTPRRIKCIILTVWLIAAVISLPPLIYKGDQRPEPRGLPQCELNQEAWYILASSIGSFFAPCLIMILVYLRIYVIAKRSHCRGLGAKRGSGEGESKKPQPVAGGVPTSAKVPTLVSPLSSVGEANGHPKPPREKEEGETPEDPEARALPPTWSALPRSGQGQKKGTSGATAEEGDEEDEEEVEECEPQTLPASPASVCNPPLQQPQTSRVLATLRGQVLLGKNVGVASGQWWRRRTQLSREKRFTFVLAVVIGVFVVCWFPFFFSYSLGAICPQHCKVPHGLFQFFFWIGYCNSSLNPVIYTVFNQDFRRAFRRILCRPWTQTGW
T2 sequence (P22909 whole entry): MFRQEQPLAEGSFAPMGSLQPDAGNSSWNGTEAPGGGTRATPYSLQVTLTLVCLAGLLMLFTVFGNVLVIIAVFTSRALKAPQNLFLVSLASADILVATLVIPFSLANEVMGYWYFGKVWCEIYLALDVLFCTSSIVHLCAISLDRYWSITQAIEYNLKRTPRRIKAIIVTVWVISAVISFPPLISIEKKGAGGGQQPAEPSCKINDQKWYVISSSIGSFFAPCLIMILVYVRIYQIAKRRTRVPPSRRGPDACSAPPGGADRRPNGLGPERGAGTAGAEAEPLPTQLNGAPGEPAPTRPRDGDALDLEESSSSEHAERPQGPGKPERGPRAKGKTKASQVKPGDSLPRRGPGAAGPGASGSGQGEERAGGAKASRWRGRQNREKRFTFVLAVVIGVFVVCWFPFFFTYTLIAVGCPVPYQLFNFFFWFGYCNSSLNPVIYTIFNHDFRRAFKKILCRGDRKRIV
Outline: (§1)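 pA2 at presynaptic α2-adrenoreceptors in field-stimulated rat vas deferens. Tissue was held in Krebs solution (NaCl 118 mM, KCl 4.7 mM, CaCl2 2.5 mM, KH2PO4 1.2 mM, MgSO4 0.6 mM, NaHCO3 25 mM, dextrose 11.1 mM) gassed with 95% O2/5% CO2 at 30 °C. Stimulation was 3-ms pulses, 40 V, 0.1 Hz, with contractions recorded isometrically. Twitches were inhibited by clonidine (110 nM).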

[3] = target: Adrenergic receptor alpha (Rattus norvegicus) (UniProt P15823+P23944+P43140+P22086+P19328+P22909); test: Selectivity as ratio […] against alpha-2 receptor to that of alpha-1 receptor.; format: protein assay
[4] = target: T1, Adrenergic receptor alpha-1 (Rattus norvegicus); test: Alpha-1 adrenergic receptor binding activity relative to idazoxan.; format: protein assay
[5] = target: T3, Adrenergic receptor alpha-2 (Rattus norvegicus) (UniProt P22086+P19328+P22909); test: Alpha-2 adrenergic receptor antagonist activity compared to idazoxan; format: functional
Outline: (§2)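 Vas deferens from rat or mouse; the mouse tissue was in Mg-free Krebs at 30 °C under 0.5 g tension, stimulated at 0.1 Hz, 3 ms, 100–140 V, giving a twitch of about 100 mg. […] Standard curves were run before and after the test curve.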

[6] = target: T4, Adrenergic receptor alpha-1 (Rattus norvegicus, UniProt P15823+P23944+P43140); test: Alpha-1 adrenergic receptor antagonist activity in a rat anococcygeus. Values ranges from 6.63-6.78; format: functional
T4 sequence (P15823 whole entry): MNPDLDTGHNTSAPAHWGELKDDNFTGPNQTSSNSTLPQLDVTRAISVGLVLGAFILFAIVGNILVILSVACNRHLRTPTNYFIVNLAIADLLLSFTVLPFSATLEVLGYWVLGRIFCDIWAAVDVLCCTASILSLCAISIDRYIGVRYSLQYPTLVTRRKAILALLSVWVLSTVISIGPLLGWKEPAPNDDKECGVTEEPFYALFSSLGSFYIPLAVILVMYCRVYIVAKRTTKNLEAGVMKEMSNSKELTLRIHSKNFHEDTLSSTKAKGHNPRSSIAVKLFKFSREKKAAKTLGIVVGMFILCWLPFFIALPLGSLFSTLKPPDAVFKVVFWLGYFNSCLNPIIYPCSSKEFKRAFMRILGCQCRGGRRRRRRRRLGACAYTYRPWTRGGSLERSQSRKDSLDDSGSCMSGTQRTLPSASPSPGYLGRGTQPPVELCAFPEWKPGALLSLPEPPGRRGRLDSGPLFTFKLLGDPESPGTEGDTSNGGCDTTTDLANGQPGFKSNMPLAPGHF
T4 sequence (P23944 whole entry): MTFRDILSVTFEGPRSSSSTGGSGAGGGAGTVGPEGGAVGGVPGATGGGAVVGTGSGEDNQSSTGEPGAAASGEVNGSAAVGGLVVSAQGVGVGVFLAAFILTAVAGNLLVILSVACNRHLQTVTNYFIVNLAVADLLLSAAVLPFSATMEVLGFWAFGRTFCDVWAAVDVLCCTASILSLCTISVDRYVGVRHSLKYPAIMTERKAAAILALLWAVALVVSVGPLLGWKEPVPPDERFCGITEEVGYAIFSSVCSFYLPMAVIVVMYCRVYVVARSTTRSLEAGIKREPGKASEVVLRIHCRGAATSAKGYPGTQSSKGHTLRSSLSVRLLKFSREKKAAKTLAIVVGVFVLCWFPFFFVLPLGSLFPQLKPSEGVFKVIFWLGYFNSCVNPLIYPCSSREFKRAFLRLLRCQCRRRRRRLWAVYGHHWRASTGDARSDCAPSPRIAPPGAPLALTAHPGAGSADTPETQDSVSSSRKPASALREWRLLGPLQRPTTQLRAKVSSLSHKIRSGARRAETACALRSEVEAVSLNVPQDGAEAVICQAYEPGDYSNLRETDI
T4 sequence (P43140 whole entry): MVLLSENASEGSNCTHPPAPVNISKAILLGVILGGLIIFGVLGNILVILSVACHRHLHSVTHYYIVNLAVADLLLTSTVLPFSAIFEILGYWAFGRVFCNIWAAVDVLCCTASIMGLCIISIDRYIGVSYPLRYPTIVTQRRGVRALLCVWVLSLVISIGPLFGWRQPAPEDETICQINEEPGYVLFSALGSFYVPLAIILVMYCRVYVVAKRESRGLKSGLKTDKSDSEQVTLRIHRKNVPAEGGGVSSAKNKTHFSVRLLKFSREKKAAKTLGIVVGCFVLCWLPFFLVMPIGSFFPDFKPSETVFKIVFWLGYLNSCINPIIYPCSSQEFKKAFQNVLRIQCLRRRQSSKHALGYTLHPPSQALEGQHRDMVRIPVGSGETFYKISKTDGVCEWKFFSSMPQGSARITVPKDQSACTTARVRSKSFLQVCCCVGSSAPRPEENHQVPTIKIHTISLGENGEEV

[7] = target: T3, Adrenergic receptor alpha-2 (Rattus norvegicus); test: Presynaptic antagonist activity towards alpha-2 adrenergic receptor.; format: functional; outline: as §2
[8] = target: T4, Adrenergic receptor alpha-1; test: Alpha-1 adrenergic receptor antagonist activity in a rat anococcygeus. Values ranges from 6.50-6.62; format: functional
[9] = target: T2, Adrenergic receptor alpha-2; test: Alpha-2 adrenergic receptor antagonist activity in a rat vas deferens assay. Values ranges from 8.42-9.51; format: functional; outline: as §1
[10] = target: T4, Adrenergic receptor alpha-1; test: Alpha-1 adrenergic receptor antagonist activity in a rat anococcygeus. Values ranges from 6.53-7.08; format: functional
[11] = target: T2, Adrenergic receptor alpha-2; test: Alpha-2 adrenergic receptor activity in a rat vas deferens assay. Values ranges from 8.85-9.01; format: tissue-based; outline: as §1
[12] = target: T4, Adrenergic receptor alpha-1; test: Alpha-1 adrenergic receptor antagonist activity in a rat anococcygeus. Values ranges from 5.84-6.31; format: functional
[13] = target: T2, Adrenergic receptor alpha-2; test: Alpha-2 adrenergic receptor antagonist activity in a rat vas deferens assay. Values ranges from […]; format: functional, tissue-based; outline: as §1
[14] = target: T2, Adrenergic receptor alpha-2; test: Alpha-2 adrenergic receptor antagonist activity in a rat vas deferens assay. Values ranges from 8.54-8.87; format: functional, tissue-based
[15] = target: T4, Adrenergic receptor alpha-1; test: Alpha-1 adrenergic receptor antagonist activity in a rat anococcygeus. Values ranges from 6.35-6.44; format: functional
[16] = target: T4, Adrenergic receptor alpha-1; test: Alpha-1 adrenergic receptor antagonist activity in a rat anococcygeus. Values ranges from 6.35-6.88; format: functional
[17] = target: T2, Adrenergic receptor alpha-2; test: Alpha-2 adrenergic receptor antagonist activity in a rat vas deferens assay. Values ranges from 8.74-9.17; format: functional; outline: as §1
[18] = target: T2, Adrenergic receptor alpha-2; test: Alpha-2 adrenergic receptor antagonist activity in a rat vas deferens assay. Values ranges from 9.30-9.52; format: functional, tissue-based; outline: as §1
[19] = target: T4, Adrenergic receptor alpha-1; test: Alpha-1 antagonist activity in a rat anococcygeus. Values ranges from 6.6-7.23; format: functional
[20] = target: T4, Adrenergic receptor alpha-1; test: Alpha-1 adrenergic receptor antagonist activity in a rat anococcygeus. Values ranges from 5.19-5.44; format: functional
[21] = target: T2, Adrenergic receptor alpha-2; test: Alpha-2 adrenergic receptor antagonist activity in a rat vas deferens assay. Values ranges from 7.80-8.14; format: functional, tissue-based
[22] = target: T1, Adrenergic receptor alpha-1 (Rattus norvegicus); test: post-synaptic antagonist activity towards adrenergic receptor was determined. Concentration giving a dose response to phenylephrine (idazoxan=1) was reported.; format: functional
Outline: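 The agonist was phenylephrine, tested on isolated rat anococcygeus under 0.5 g initial tension. At least five phenylephrine dose-response curves were run alone, then at least four in the presence of the analogue.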

[23] = target: T2, Adrenergic receptor alpha-2; test: Alpha-2 adrenergic receptor activity in a rat vas deferens assay. Values ranges from 8.25-9.35; format: tissue-based; outline: as §1
[24] = target: T4, Adrenergic receptor alpha-1; test: Alpha-1 adrenergic receptor activity in a rat anococcygeus. Values ranges from 6.17-6.38
[25] = target: T2, Adrenergic receptor alpha-2; test: Alpha-2 adrenergic receptor antagonist activity in a rat vas deferens assay. Values ranges from 8.00-8.47; format: functional, tissue-based; outline: as §1
[26] = target: T4, Adrenergic receptor alpha-1; test: Alpha-1 adrenergic receptor antagonist activity in a rat anococcygeus. Values ranges from 5.37-5.48; format: functional

Row | Structure (SMILES) | Postsynaptic antagonist [1] | Ratio [3] | Relative potency [4] | Relative potency [5] | potency relative to idazoxan [7] | further results
1 | CCCCOC1(C2=NCCN2)COc2ccccc2O1 (stereo not given) | 2.2 | 0.7 | 2.4 | 0.7 | 1.6 | pA2 [2]: 8.37; pA2 [6]: 6.7
2 | C=CCOC1(C2=NCCN2)COc2ccccc2O1 (stereo not given) | 6 | 0.3 | 1.7 | 2 | 2 | pA2 [8]: 6.55; pA2 [9]: 8.81
3 | CCOC1(C2=NCCN2)COc2ccccc2O1.Cl (stereo not given) | 7 | 0.8 | 2.6 | 2.6 | 5.9 | pA2 [10]: 6.74; pA2 [11]: 8.92
4 | CC(C)OC1(C2=NCCN2)COc2ccccc2O1 (stereo not given) | 0.6 | 1.6 | 0.5 | 1.5 | 1 | pA2 [12]: 6.01; pA2 [13]: 8.67
5 | CCC1(C2=NCCN2)COc2ccccc2O1 (stereo not given) | 2.25 | 1.3 | 1.2 | 1.6 | 3 | pA2 [14]: 8.87; pA2 [15]: 6.44
6 | CCCC1(C2=NCCN2)COc2ccccc2O1 (stereo not given) | 3.2 | 1.5 | 1.7 | 2.6 | 4.8 | pA2 [16]: 6.56; pA2 [17]: 8.92
7 | COC1(C2=NCCN2)COc2ccccc2O1 (stereo not given) | 4 | 2.8 | 4 | 8.1 | 11 | pA2 [18]: 9.41; pA2 [19]: 6.91
8 | CC1(C2=NCCN2)COc2ccccc2O1.Cl (stereo not given) |  | 2.4 | 0.1 | 0.3 | 0.67 | pA2 [20]: 5.44; pA2 [21]: 8.14; Postsynaptic antagonist [22]: 0.28
9 | CCCOC1(C2=NCCN2)COc2ccccc2O1 (stereo not given) | 1 | 1.5 | 0.9 | 1.4 | 1.5 | pA2 [23]: 8.64; pA2 [24]: 6.26
10 | C=C(C)C1(C2=NCCN2)COc2ccccc2O1.Cl (stereo not given) | 0.07 | 5.7 | 0.1 | 0.5 | 0.4 | pA2 [25]: 8.21; pA2 [26]: 5.42
